Compound activity: PubChem, several laboratories
CHOP inh: inhibitors of CHOP promoter induction, primary screen, cell-based, unfolded protein response, luciferase reporter; CHO-K1 CHOP-promoter luciferase, tunicamycin-induced, 15-18 h; inhibition, % at 10 µM; 220,000 tested, 3.8% active; AID 2732, 2010;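 active means compounds that reduced the stress-induced luciferase reporter signal by more than about 70% of percent inhibition, limit read from the data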;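 further: 0% = tunicamycin plus vehicle and 100% = wells without tunicamycin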
Fh CTSL1 inh: Fasciola hepatica cathepsin L1 inhibitors, primary screen, counter-screen for PFM18AAP inhibitor project, biochemical, QFRET, fluorogenic peptide substrate; inhibition, % at 5.96 µM; 300,000 tested, 0.49% active; recombinant F. hepatica cathepsin L1, Z-Leu-Arg-MCA fluorescence;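 active means inhibition above the mean of all tested compounds plus 3 SD, set per screening campaign, cut at about 17% in these data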;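 further: 0% = plate median of test compound wells and 100% = 1 µM Z-Phe-Ala-diazomethylketone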
UPR XBP1 act: activators of adaptive XBP1 UPR arm, primary screen, cell-based, CHO-XBP1 luciferase reporter, luminescence, uHTS; IRE1-XBP1 UPR activation; percent of tunicamycin response, DMSO as zero; activation, % at 20 µM; 330,000 tested, 0.33% active; AID 463104, 2010;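 active means versus positive control, 20 µM dose yields 30% or more activation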;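 further: 100% = tunicamycin at 10 µg/mL and 0% = DMSO only wells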
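assay system = CHO-XBP1 luciferase reporter cells | amount = 1000 cells/well | buffer or medium = F12 plus 10% FBS | compound dosing = single point, 20 µM final compound, 1% DMSO | incubation = 16-18 h cell attachment at 37 °C, then 6 h compound exposure | detection = Steady-Glo luminescence read | controls = tunicamycin 10 µg/mL and vehicle-only wells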
UCH37 inh: inhibitors of human UCH37 deubiquitinase, primary screen, biochemical, Ub-AMC cleavage, fluorescence; Ubiquitin carboxyl-terminal hydrolase isozyme L5 (Homo sapiens), Q9Y5K5; purified proteasome/UCH37; inhibition, % (test concentration not listed); 330,000 tested, 0.33% active; AID 588478, 2011;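 active means mean inhibition over replicate wells above about 20%, limit read from the data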;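 further: 0% = compound-free wells with enzyme and 100% = wells lacking proteasome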
Target sequence (Q9Y5K5 whole entry, looked up): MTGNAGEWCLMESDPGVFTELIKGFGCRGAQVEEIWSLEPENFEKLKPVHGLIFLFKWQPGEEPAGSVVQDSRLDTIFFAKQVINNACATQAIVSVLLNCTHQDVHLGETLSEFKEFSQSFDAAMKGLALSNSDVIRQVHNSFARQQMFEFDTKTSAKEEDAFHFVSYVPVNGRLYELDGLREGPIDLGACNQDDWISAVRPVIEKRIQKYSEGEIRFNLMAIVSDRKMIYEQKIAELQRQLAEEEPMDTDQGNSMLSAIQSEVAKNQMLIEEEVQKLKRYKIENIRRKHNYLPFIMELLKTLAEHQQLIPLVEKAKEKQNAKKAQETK
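Signal – fluorescence, ex 355 nm, em 460 nm · System – Proteasome-bound UCH37 · Input – 0.15 nM proteasome as dispensed · Timing – 30 min preincubation with enzyme, 25 min cleavage at room temperature · Read-out basis – percent inhibition of cleavage signal versus uninhibited and no-proteasome wells · Medium – Tris-HCl pH 7.4 with ATP-MgCl2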
UPR CHOP act: activators of apoptotic CHOP UPR arm, primary screen, cell-based, CHO-CHOP luciferase reporter, luminescence, uHTS. 330,000 tested, 0.34% active. activation, % at 10 µM. UPR activation; percent of tunicamycin response over DMSO baseline;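 active means at 10 µM dose, activation of 40% or more, normalized to positive control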;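 further: 100% = tunicamycin at 10 µg/mL and 0% = DMSO alone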
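System: CHO CHOP reporter cells. Amount: 500 cells per well. Buffer or medium: F12 medium, 10% FBS. Compound dosing: one dose, 10 µM in 0.5% DMSO. Incubation: 6 h compound exposure at 37 °C after overnight seeding. Technique: Steady-Glo luciferase luminescence. Benchmarks: tunicamycin and DMSO controls.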
Active calls of the source: *; nt = no result shown. This is one part of a sample in which hits are shown more often than they occur.

SMILES | CHOP inh | Fh CTSL1 inh | UPR XBP1 act | UCH37 inh | UPR CHOP act
COCCNC(=O)c1c(N)n(CCC2=CCCCC2)c2nc3ccccc3nc12 | 78* | 0 | -1 | -315 | 0
COc1ccccc1NS(=O)(=O)c1cccc(C(=O)NN=C(C)c2ccc(-n3ccnc3)cc2)c1 | nt | nt | nt | 0 | nt
COc1ccc(Cl)cc1C=NNC(=O)c1c(-c2ccccc2)noc1C | nt | nt | nt | -2 | nt
CCOc1ccc(/C=C2/C(=N)N3OC(C)=CC3=NC2=O)cc1OC | 2 | 1 | -3 | 3 | -1
CCOc1cc(/C=C2\C(=O)N(c3nc(-c4ccc(Br)cc4)cs3)N=C2c2ccccc2)ccc1O | -41 | 6 | 99* | 8 | 642*
C=CCSc1nc(Oc2ccccc2)c2sccc2n1 | 72* | 9 | 1 | 4 | -1
CC1CCN(CCNC(=O)C2CCCN(S(=O)(=O)c3cccc4nonc34)C2)CC1 (stereo not drawn) | 0 | 24* | -3 | 1 | -2
CCOC(=O)c1sc(-c2ccc(Br)cc2)cc1N | 81* | 3 | 5 | -15 | 4
CC(C)(C)N=C1NN=C(c2ccc(Cl)cc2)CS1 | -1 | 21* | 2 | 6 | 3
O=[N+]([O-])c1cc2c(cc1C=NNc1nc(Nc3ccccc3)nc(N3CCCCC3)n1)OCO2 | nt | nt | nt | 5 | nt
CCOC(=O)c1cnc(SCC(=O)Nc2ccc(N3CCOCC3)c(Cl)c2)nc1N | 34 | -2 | 1 | 0 | 0
CCNC1=C(Cl)C(=O)c2ccccc2C1=O | 18 | 8 | 3 | -1 | 0
COc1ccc(C=NOCC(=O)Nn2c(C)nc3ccccc3c2=O)cc1 | nt | nt | nt | 4 | nt
O=C(Cc1n[nH]c(=O)[nH]c1=O)NN=Cc1cccc(Cl)c1 | nt | nt | nt | 4 | nt
COc1cc(C=NNC(=O)c2ccc([N+](=O)[O-])cc2Cl)cc(Br)c1O | nt | nt | nt | 14 | nt
COC(=O)c1cc(N=Nc2sc(N)nc2C)cc(C(=O)OC)c1 | 80* | 5 | 28 | 6 | 1
Cc1cc(C)c2c(=O)cc(C(F)F)oc2c1 | 36 | 17* | -4 | -1 | 0
Cc1cc(OCC(=O)ON=C(N)c2ccccc2)ccc1Br | nt | nt | nt | 0 | nt
CC(=NNC(=O)c1cccs1)c1cccs1 | nt | nt | nt | 1 | nt
O=C(NN=Cc1ccccc1OCc1ccccc1)c1cccs1 | nt | nt | nt | -2 | nt
COc1ccc(-c2ccc(-c3noc(-c4ccco4)n3)c(OC)n2)cc1 | 72* | 1 | 2 | -82 | 0
O=C(c1ccccc1)N(Cc1ccccc1)c1ccccn1 | -29 | -3 | 0 | 5 | -1
CC(=O)n1c(-c2ccccc2)c(CO)c2ccccc21 | nt | -2 | 5 | 3 | -1
CC(C)(Oc1ccc(Cl)cc1)C(=O)OCC(=O)Nc1ncc(Cl)cc1Cl | 75* | -5 | -2 | 4 | -2
Cc1cc(C)c2c(=O)n(CC(=O)N3CCC(N4CCCCC4)CC3)sc2n1 | 39 | 2 | -5 | 4 | 3
SMILES | CHOP inh | Fh CTSL1 inh | UPR XBP1 act | UCH37 inh | UPR CHOP act
Clc1cccc(C=NNc2nccs2)c1 | nt | nt | nt | 3 | nt
CN(C)c1nc(Nc2ccc(Cl)cc2)nc(OCC#N)n1 | 73* | -3 | 2 | 3 | -1
CC(=O)Nc1nc(S(=O)(=O)c2ccc(C)cc2)c(Cl)s1 | 42 | -2 | 0 | 1 | -2
Cc1ccc(-n2c(SCC(=O)NN=C/C=C/c3ccccc3[N+](=O)[O-])nc3ccccc3c2=O)cc1 | nt | nt | nt | 0 | nt
CCOc1ccc2[nH]c(=O)c(CN(Cc3cccs3)Cc3nnnn3C(C)(C)C)cc2c1 | 96* | -1 | -1 | -17 | 0
Cc1cc[n+](-c2[nH]c(=O)sc2C=NNC([S-])=Nc2ccccc2)cc1 | nt | nt | nt | 23* | nt
COc1ccc(-n2c(=S)[nH]c3cc(C(=O)NCc4ccco4)ccc3c2=O)c(OC)c1 | 18 | 19* | -1 | 3 | -1
COc1cc(OC)c(OC)cc1C=Nn1c(C)nnc1C | nt | nt | nt | -14 | nt
CC(C)CC(NC(=O)C(NC(=O)C(Cc1ccc(OCc2ccccc2)cc1)NC(=O)OC(C)(C)C)C(C)C)C(N)=O (stereo not drawn) | 95* | 0 | -1 | -2 | 0
O=C(COc1coc(CN2CCc3ccccc32)cc1=O)NCCc1ccccc1 | nt | -1 | 1 | 2 | 0
O=C(CN1CCCc2ccccc21)Nc1ccc(F)cc1[N+](=O)[O-] | 74* | 3 | -3 | 6 | 2
CCC(C)n1c(=S)[nH]c2ccccc2c1=O (stereo not drawn) | 14 | -2 | -1 | 6 | -3
C/C(C=NNC(=O)CSc1n[nH]c(=O)[nH]c1=O)=C\c1ccccc1 | nt | nt | nt | 5 | nt
CC(NC(=O)C(=O)N/N=C\c1ccc([N+](=O)[O-])cc1)c1ccccc1 (stereo not drawn) | 84* | 0 | -4 | nt | 0
CCOc1ccc(C(C)=O)cc1COC(=O)c1ccc2c(c1)NC(=O)CS2 | nt | nt | -3 | 1 | -1
Cc1nn2c(N3CCOCC3)c3c(nc2c1-c1ccccc1)CCCC3 | 72* | 3 | -1 | 1 | 0
O=C(O)c1nnn(-c2cc(C(F)(F)F)cc(C(F)(F)F)c2)c1-c1ccccc1 | -8 | 46* | 0 | 4 | -2
O=S(=O)(NN=Cc1ccc2c(c1)OCO2)c1ccc(Br)cc1 | nt | nt | nt | 6 | nt
Cc1cc(C(=O)NN=C/C=C/c2ccccc2)n[nH]1 | nt | nt | nt | 10 | nt
Nc1nc2ccccc2n1N=Cc1ccc([N+](=O)[O-])s1 | nt | nt | nt | 4 | nt
CCOc1ccc2ccccc2c1C=NNC(=O)c1ccc([N+](=O)[O-])cc1 | nt | nt | nt | 2 | nt
CCn1c2ccccc2c2cc(C=Nn3cn[nH]c3=S)ccc21 | nt | nt | nt | -3 | nt
O=C(/C=C/c1ccc(Cl)cc1)N(Cc1ccccc1)c1ccccn1 | 41 | 0 | 0 | 27* | 0
COc1ccc2c(c1)Cc1sc(NC(=O)c3cccs3)nc1-2 | 74* | 3 | -1 | -20 | 5
Nc1nnc2c(n1)CCCC2 | -9 | 13 | 2 | 21* | 0
COc1ccc(Nc2nc(NCc3ccco3)nc(NN=Cc3ccc(O)cc3)n2)cc1 | nt | nt | nt | 4 | nt
CC(Sc1ccc(Cl)cc1)C(=O)Nc1ccccc1-c1ccccc1 (stereo not drawn) | 93* | -3 | nt | 6 | nt
CCCCOc1ccc(S(N)(=O)=O)cc1 | 5 | 0 | 1 | 4 | 1
CCOc1nc(CC(C)C)c2c(c1C#N)CC(C)(C)OC2 | 74* | 2 | -2 | 4 | 1
COc1ccc(CN2CC(C(=O)NCCc3ccccc3)CC2=O)cc1 (stereo not drawn) | 9 | 17* | 2 | -2 | -2
